From ChEMBL document CHEMBL1148432, “PDE2 inhibition by the PI3 kinase inhibitor LY294002 and analogues” (Bioorg Med Chem Lett, 2004) come the findings set out here.

T1 sequence (O00408 whole entry): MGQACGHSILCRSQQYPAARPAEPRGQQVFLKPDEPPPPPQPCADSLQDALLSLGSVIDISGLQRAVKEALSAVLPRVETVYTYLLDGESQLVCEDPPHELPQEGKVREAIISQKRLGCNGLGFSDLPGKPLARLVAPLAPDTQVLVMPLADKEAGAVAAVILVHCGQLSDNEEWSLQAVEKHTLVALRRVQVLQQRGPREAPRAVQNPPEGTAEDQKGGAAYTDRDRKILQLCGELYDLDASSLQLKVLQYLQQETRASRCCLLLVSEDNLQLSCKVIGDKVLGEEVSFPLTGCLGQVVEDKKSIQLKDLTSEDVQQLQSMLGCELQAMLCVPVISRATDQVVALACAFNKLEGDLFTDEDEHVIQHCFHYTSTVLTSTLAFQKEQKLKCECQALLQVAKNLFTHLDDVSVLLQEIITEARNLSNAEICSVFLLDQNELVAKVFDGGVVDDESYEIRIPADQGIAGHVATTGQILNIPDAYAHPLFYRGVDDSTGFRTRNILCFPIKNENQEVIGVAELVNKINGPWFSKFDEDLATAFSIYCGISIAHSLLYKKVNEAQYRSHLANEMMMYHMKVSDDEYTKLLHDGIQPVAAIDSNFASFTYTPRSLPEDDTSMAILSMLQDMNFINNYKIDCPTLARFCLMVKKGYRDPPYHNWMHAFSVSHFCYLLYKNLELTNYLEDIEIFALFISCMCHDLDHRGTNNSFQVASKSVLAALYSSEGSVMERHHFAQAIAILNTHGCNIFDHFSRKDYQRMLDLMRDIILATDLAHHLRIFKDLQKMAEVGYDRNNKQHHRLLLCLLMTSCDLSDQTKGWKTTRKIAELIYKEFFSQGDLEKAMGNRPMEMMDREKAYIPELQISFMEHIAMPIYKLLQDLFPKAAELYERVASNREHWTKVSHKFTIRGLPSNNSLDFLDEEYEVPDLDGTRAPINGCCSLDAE

One assay concerns the target T1, cGMP-dependent 3',5'-cyclic phosphodiesterase (Homo sapiens, UniProt O00408). The assay is described as follows: Inhibitory activity against human platelet phosphodiesterase 2 at 50 uM expressed as percent basal value. The method in brief:
(§1)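 PDE2 was purified from human platelet lysate by anion-exchange chromatography. The enzyme was premixed in HEPES buffer with cGMP and inhibitor or DMSO for 90 s at 37 °C, then started with cAMP substrate. The reaction was stopped after 5 min by heating at 100 °C for 3 min. AMP was measured by reverse-phase HPLC at 254 nm against standards and expressed as % of DMSO control (mean ± SE, n ≥ 3).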
On to `O=c1cc(N2CCOCC2)oc2cc(OCc3ccccc3)ccc12`, for which the Remaining activity (% of control) came out at 12%.
On the same count and under the same terms, with `O=c1cc(N2CCOCC2)oc2c(OCc3ccccc3)cccc12` the figure was 40%; with `COc1ccccc1-c1cccc2c(=O)cc(N3CCOCC3)oc12`, 47%.
For `O=c1cc(N2CCOCC2)oc2c(OCc3cccnc3)cccc12`, the Remaining activity (% of control) is 35%.
Compound `O=c1cc(N2CCOCC2)oc2c(-c3ccccc3C(F)(F)F)cccc12` registered a Remaining activity (% of control) of 43%.
With `O=c1cc(N2CCOCC2)oc2c(O)cccc12`, the Remaining activity (% of control) was found to be 19%.
On the same count and under the same terms, to `O=c1cc(N2CCOCC2)oc2c(CCc3ccccc3)cccc12` belongs 43%; to `O=c1cc(N2CCOCC2)oc2c(-c3ccc(F)cc3)cccc12`, 43%.
`O=c1cc(N2CCOCC2)oc2c(-c3ccc(Oc4ccccc4)cc3)cccc12` had a Remaining activity (% of control) of 75%.
Still for that read-out and setting: with `COc1ccc2oc(N3CCOCC3)cc(=O)c2c1` the figure was 38%.
Same read-out and setting: with `COc1cc(-c2cccc(Cl)c2)c2oc(N3CCOCC3)cc(=O)c2c1` the figure was 87%.
Compound `CCc1cc(-c2ccccc2)c2oc(N3CCOCC3)cc(=O)c2c1` displayed a Remaining activity (% of control) of 47%.
On the same count and under the same terms, to `Cc1c(OCc2ccccc2)ccc2c(=O)cc(N3CCOCC3)oc12` belongs 38%; to `O=c1cc(N2CCOCC2)oc2c(-c3ccccc3Cl)cccc12`, 62%; to `Cc1c(C#Cc2ccccc2)ccc2c(=O)cc(N3CCOCC3)oc12`, 44%.
`Cc1cc(-c2ccccc2)c2oc(N3CCOCC3)cc(=O)c2c1`: the Remaining activity (% of control) came to 60%.
The same measure, in the same setting: with `O=c1cc(N2CCOCC2)oc2c(-c3ccccc3)cccc12` [LY-294002] the figure was 54%; with `Cc1ccccc1-c1cccc2c(=O)cc(N3CCOCC3)oc12`, 47%.
Consider `O=c1cc(N2CCOCC2)oc2c(C#Cc3ccccc3)cccc12`, for which the Remaining activity (% of control) was found to be 93%.
As for `Cc1c(-c2ccccc2)ccc2c(=O)cc(N3CCOCC3)oc12`, the Remaining activity (% of control) was determined as 31%.
For the compound `COc1cc(-c2ccccc2Cl)c2oc(N3CCOCC3)cc(=O)c2c1`, the Remaining activity (% of control) is 78%.
Turning to `O=c1cc(N2CCOCC2)oc2cc(C#Cc3ccccc3)ccc12`, the Remaining activity (% of control) worked out at 92%.
Still for that read-out and setting: with `O=c1cc(N2CCOCC2)oc2cc(-c3ccccc3)ccc12` the figure was 9%.
On the same count and under the same terms, to `Cc1c(OCc2cccnc2)ccc2c(=O)cc(N3CCOCC3)oc12` belongs 35%; to `COc1cc(-c2ccccc2)c2oc(N3CCOCC3)cc(=O)c2c1`, 75%; to `O=c1cc(N2CCOCC2)oc2c(-c3ccccc3)cc(O)cc12`, 69%.
On the same count and under the same terms, to `O=c1cc(N2CCOCC2)oc2cc(OCc3cccnc3)ccc12` belongs 22%; to `COc1cc(-c2ccc(Cl)cc2)c2oc(N3CCOCC3)cc(=O)c2c1`, 67%; to `COc1cccc2c(=O)cc(N3CCOCC3)oc12`, 20%.

The target of a further assay is Phosphodiesterase 3 (Homo sapiens, UniProt Q14432+Q13370). The assay is described as follows: Inhibition of human platelet phosphodiesterase 3. The method in brief: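 PDE3 was separated from PDE2 in human platelet lysate by anion-exchange chromatography. It was assayed under conditions optimal for that isozyme, with the AMP product quantified by reverse-phase HPLC.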
Compound `O=c1cc(N2CCOCC2)oc2c(-c3ccccc3)cccc12` [LY-294002] showed an IC50 of 100 µM.

Another assay deals with T1, cGMP-dependent 3',5'-cyclic phosphodiesterase. The assay can be described thus: Inhibition of human platelet phosphodiesterase 2. The method in brief: as §1
In turn, `COc1cc(-c2cccc(Cl)c2)c2oc(N3CCOCC3)cc(=O)c2c1` registered an IC50 of 9 µM.
The compound `O=c1cc(N2CCOCC2)oc2c(-c3ccccc3)cccc12` [LY-294002] had a concentration for half-maximal inhibition (IC50) of 40 µM.
The same measure, in the same setting: with `O=c1cc(N2CCOCC2)oc2c(C#Cc3ccccc3)cccc12` the figure was 6 µM; with `CCCCCC[C@@H]([C@@H](C)O)n1cnc2c(N)ncnc21` [EHNA], 5 µM.

By IC50 is commonly meant the concentration that gives 50% inhibition. Read a low IC50 as higher potency.
